Results on 18 compounds are retold here after ChEMBL document CHEMBL5154946, “Optimization of Peptide Linker-Based Fluorescent Ligands for the Histamine H1 Receptor” (J Med Chem, 2022).

Data set [1] has as its target T1, Histamine H1 receptor (Homo sapiens, UniProt P35367). Put plainly: Binding affinity to human H1R expressed in CHO cells using Fluo-4AM as substrate incubated for 1 hrs by calcium mobilization assay based fluorometric analysis. Type of data set: cell-based. Particulars: filed as antagonist. On the technique in general: Calcium flux is commonly read through the fluorescence of an indicator in the cells.

Data set [2] deals with T1, Histamine H1 receptor. In words: Binding affinity to human H1R expressed in CHO cells assessed as shift in histamine-mediated calcium response at 1 uM using Fluo-4AM as a substrate incubated for 1 hrs by calcium mobilization assay based fluorometric analysis. Conditions: filed as antagonist. Type of data set: cell-based.
Data set [3] has as its target Histamine H3 receptor (Homo sapiens) (UniProt Q9Y5N1). In words: Binding affinity to NLuc-tagged human H3R expressed in HEK293T cell homogenates at 1 uM using NanoGlo as substrate preincubated for 2 hrs followed by substrate addition measured after 5 min in presence of clobenpropit by NanoBRET saturation binding assay. Particulars: filed as antagonist, time 125.0 min.

The target of data set [4] is Histamine H4 receptor (Homo sapiens) (UniProt Q9H3N8). Put plainly: Binding affinity to NLuc-tagged human H4R expressed in HEK293T cell homogenates at 1 uM using NanoGlo as substrate preincubated for 2 hrs followed by substrate addition measured after 5 min in presence of clobenpropit by NanoBRET saturation binding assay. Conditions: filed as antagonist, time 125.0 min. In general terms: BRET reads energy transfer from a luciferase to a nearby fluorophore.

Data set [5] has as its target T1, Histamine H1 receptor. In words: Binding affinity to human H1R expressed in CHO cells using Fluo-4AM as a substrate incubated for 45 mins by calcium mobilization assay based fluorometric analysis. Particulars: filed as antagonist. Type of data set: cell-based.
Data set [6] concerns the target T1, Histamine H1 receptor. Put plainly: Binding affinity to NLuc-tagged human H1R expressed in HEK293T cells assessed as association rate constant (kon) using furimazine as substrate measured after 90 mins by NanoBRET binding assay. Type of data set: cell-based. Conditions: filed as antagonist. The method, boiled down:
(§1)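 Live HEK293T cells expressing Nluc-tagged human H1R; fluorescent ligand added at several concentrations and BRET read in real time every min for 90 min at room temperature. kon and koff obtained from association kinetics; mean residence time taken as 1/koff. Values are means ± SEM of 4–5 separate experiments, each in triplicate.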

Data set [7] concerns the target T1, Histamine H1 receptor. Put plainly: Binding affinity to NLuc-tagged human H1R expressed in HEK293T cells assessed as dissociation rate constant (koff) using furimazine as substrate measured after 90 mins by NanoBRET binding assay. Type of data set: cell-based. Conditions: filed as antagonist. The method, boiled down: as §1
For data set [8], the target named is T1, Histamine H1 receptor. Put plainly: Binding affinity to NLuc-tagged human H1R expressed in HEK293T cells at assessed as ratio of association rate constant to dissociation rate constant by NanoBRET binding assay. Type of data set: cell-based. Conditions: filed as antagonist. The method in brief:
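Real-time NanoBRET association kinetics on Nluc-H1R HEK293T cells. Several fluorescent ligand concentrations were tested, with BRET read every min for 90 min at room temperature. pKD was derived from kon/koff. Means ± SEM from 4–5 experiments in triplicate.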

Data set [9] concerns the target T1, Histamine H1 receptor. In words: Displacement of VUF13816-based fluorescent ligand 1 from Nluc-tagged human H1R expressed in HEK293T cells assessed as fold change incubated for 2 hrs by NanoBRET competition binding assay. Conditions: filed as antagonist.
Data set [10] addresses T1, Histamine H1 receptor. Put plainly: Displacement of VUF13816-based fluorescent ligand 1 from Nluc-tagged human H1R expressed in HEK293T cells incubated for 2 hrs by NanoBRET competition binding assay.
Data set [11] is described as follows: Drug localization in plasma membrane of chinese hamster CHO cells expressing YFP-tagged H1R at 1 to 25 nM incubated for 30 min by confocal microscopy. Particulars: 0.5 h, 0.025 µM, dose 1-25 nM. Type of data set: ADME, cell membranes, Cricetulus griseus. The method in brief:
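CHO cells expressing YFP-tagged H1R were incubated for 30 min at 37 °C with fluorescent ligand at 1, 5, 10 or 25 nM, with or without 10 μM mepyramine pretreatment to define nonspecific binding. Plasma membrane versus intracellular localization was judged by confocal imaging in red and green channels. Three independent experiments.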

SMILES strings stand for the structures. Activity calls are given as the source filed them. The calls are words filed in the database; no cut-off is given here. Square brackets hold non-standard residues; d marks the D form. Peptide text beside a SMILES is read from it. * marks the point of attachment. X1 = O=C(COc1ccc(/C=C/C2=[N+]3C(=Cc4ccc(-c5cccs5)n4[B-]3(F)F)C=C2)cc1)*; Propanoyl(3-Pip(4-O-2-BnPh)) = O=C(CCN1CCC(Oc2ccccc2Cc2ccccc2)CC1)*; X3 = Cc1cc(C)n2c1C=C1C=CC(/C=C/c3ccc(OCC(=O)*)cc3)=[N+]1[B-]2(F)F; BODIPY(FL) = CC1=CC(C)=[N+]2C1=Cc1ccc(CCC(=O)*)n1[B-]2(F)F; X2 = O=C(CCC1=[N+]2C(=Cc3ccc(-c4cccs4)n3[B-]2(F)F)C=C1)*; βAla = NCCC(=O)O

T1 sequence (P35367 whole entry): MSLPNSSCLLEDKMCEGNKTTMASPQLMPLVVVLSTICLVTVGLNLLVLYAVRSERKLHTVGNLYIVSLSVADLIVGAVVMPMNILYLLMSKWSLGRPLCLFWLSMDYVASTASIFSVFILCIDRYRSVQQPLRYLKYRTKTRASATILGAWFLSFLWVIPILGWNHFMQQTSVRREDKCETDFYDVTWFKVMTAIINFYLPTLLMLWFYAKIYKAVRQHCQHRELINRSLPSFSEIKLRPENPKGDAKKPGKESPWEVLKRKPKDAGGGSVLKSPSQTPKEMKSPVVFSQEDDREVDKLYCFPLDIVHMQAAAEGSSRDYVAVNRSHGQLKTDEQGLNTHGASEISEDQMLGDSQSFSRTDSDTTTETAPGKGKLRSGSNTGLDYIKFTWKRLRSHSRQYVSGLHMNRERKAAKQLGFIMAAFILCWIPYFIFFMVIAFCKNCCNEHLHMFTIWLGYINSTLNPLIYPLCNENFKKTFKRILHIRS
Sequence of Histamine H3 receptor (Homo sapiens) (Q9Y5N1 whole entry): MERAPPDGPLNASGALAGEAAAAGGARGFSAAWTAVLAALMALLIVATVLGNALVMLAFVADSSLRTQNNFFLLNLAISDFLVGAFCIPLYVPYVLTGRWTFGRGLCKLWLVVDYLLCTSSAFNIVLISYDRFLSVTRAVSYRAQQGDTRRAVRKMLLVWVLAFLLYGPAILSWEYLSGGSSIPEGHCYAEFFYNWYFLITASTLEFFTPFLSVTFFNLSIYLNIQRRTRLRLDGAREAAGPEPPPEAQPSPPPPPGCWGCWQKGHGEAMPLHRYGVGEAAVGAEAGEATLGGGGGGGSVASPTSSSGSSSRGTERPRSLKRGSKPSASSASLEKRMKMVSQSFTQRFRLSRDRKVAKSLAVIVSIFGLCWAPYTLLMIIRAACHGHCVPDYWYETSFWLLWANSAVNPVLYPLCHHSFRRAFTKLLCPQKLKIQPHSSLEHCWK
Sequence of Histamine H4 receptor (Homo sapiens) (Q9H3N8 whole entry): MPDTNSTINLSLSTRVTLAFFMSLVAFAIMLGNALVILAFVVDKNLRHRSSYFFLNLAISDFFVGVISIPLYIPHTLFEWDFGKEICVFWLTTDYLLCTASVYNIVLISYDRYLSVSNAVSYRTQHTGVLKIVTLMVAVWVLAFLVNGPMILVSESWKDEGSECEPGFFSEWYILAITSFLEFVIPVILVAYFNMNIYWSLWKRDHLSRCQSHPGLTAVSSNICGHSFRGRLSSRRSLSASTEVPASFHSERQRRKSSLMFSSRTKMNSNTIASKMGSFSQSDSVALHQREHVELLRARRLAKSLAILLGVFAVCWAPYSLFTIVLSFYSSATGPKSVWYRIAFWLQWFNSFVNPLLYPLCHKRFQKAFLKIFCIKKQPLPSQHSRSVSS

As to `CC(C)[C@H](NC(=O)CCN1CCC(Oc2ccccc2Cc2ccccc2)CC1)C(=O)N[C@@H](CO)C(=O)N[C@@H](CC(N)=O)C(=O)NCCC(=O)N[C@@H](CCCCNC(=O)CCCCC[N+]1=C(/C=C/C=C/C=C2/N(C)c3ccc(S(=O)(=O)[O-])cc3C2(C)C)C(C)(C)c2cc(S(=O)(=O)O)ccc21)C(N)=O`, on Histamine H1 receptor [1], the pKb came out at 5.33. Besides, the result at Histamine H1 receptor [2] was Active.
Consider `C[C@H](NC(=O)[C@H](C)NC(=O)[C@H](Cc1ccccc1)NC(=O)CCN1CCC(Oc2ccccc2Cc2ccccc2)CC1)C(=O)NCCC(=O)N[C@@H](CCCCNC(=O)CCCCC[N+]1=C(/C=C/C=C/C=C2/N(C)c3ccc(S(=O)(=O)[O-])cc3C2(C)C)C(C)(C)c2cc(S(=O)(=O)O)ccc21)C(N)=O`, for which, on Histamine H1 receptor [1], the negative logarithm of the Kb (pKb) was 6.09. The result on Histamine H1 receptor [2] was Active.
Turning to `N=C(NCc1ccc(Cl)cc1)SCCCc1c[nH]cn1`, the outcome in data set [3] and in data set [4] was Active.
As for `C[C@@H](NC(=O)CCN1CCC(Oc2ccccc2Cc2ccccc2)CC1)C(=O)N[C@H](C)C(=O)N[C@H](C)C(=O)NCCNC(=O)CCCCCNC(=O)COc1ccc(/C=C/C2=[N+]3C(=Cc4ccc(-c5cccs5)n4[B-]3(F)F)C=C2)cc1` (stereo in doubt), the pKb on Histamine H1 receptor [5] was determined as 8.6.
For the compound `Cc1cc(C)n2c1C=C1C=CC(CCC(=O)NCCCC[C@H](NC(=O)CCNC(=O)[C@H](C)NC(=O)[C@H](C)NC(=O)[C@H](Cc3ccccc3)NC(=O)CCN3CCC(Oc4ccccc4Cc4ccccc4)CC3)C(N)=O)=[N+]1[B-]2(F)F` ({Propanoyl(3-Pip(4-O-2-BnPh))}-FAA[βAla]K(BODIPY(FL))-NH2), the pKb on Histamine H1 receptor [1] stood at 7.46. Also, the result on Histamine H1 receptor [2] was Active.
For the compound `C[C@H](NC(=O)[C@H](C)NC(=O)[C@H](Cc1ccccc1)NC(=O)CCN1CCC(Oc2ccccc2Cc2ccccc2)CC1)C(=O)NCCC(=O)N[C@@H](CCCCNC(=O)COc1ccc(/C=C/C2=[N+]3C(=Cc4ccc(-c5cccs5)n4[B-]3(F)F)C=C2)cc1)C(N)=O` ({Propanoyl(3-Pip(4-O-2-BnPh))}-FAA[βAla]K(X1)-NH2), the negative-log Kb (pKb) at Histamine H1 receptor [1] came to 8.59. Moreover, the figures for the K on Histamine H1 receptor [6] and at Histamine H1 receptor [7] were 0.686 10^6/M/min and 0.014 min⁻¹, respectively. Moreover, the pKd on Histamine H1 receptor [8] worked out at 7.64. The outcome on Histamine H1 receptor [2] was Active.
Regarding `C[C@H](NC(=O)[C@H](C)NC(=O)[C@H](Cc1ccccc1)NC(=O)CCN1CCC(Oc2ccccc2Cc2ccccc2)CC1)C(=O)NCCC(=O)N[C@@H](CCCCNC(=O)CCC1=[N+]2C(=Cc3ccc(-c4cccs4)n3[B-]2(F)F)C=C1)C(N)=O` ({Propanoyl(3-Pip(4-O-2-BnPh))}-FAA[βAla]K(X2)-NH2), the pKb at Histamine H1 receptor [1] came to 6.44. The result on Histamine H1 receptor [2] was Active.
The matching figures for `Cc1cc(C)n2c1C=C1C=CC(/C=C/c3ccc(OCC(=O)NCCCC[C@H](NC(=O)CCNC(=O)[C@H](C)NC(=O)[C@H](C)NC(=O)[C@H](Cc4ccccc4)NC(=O)CCN4CCC(Oc5ccccc5Cc5ccccc5)CC4)C(N)=O)cc3)=[N+]1[B-]2(F)F` ({Propanoyl(3-Pip(4-O-2-BnPh))}-FAA[βAla]K(X3)-NH2): 6.99 and “Active”.
On to `CC(C)[C@H](NC(=O)CCN1CCC(Oc2ccccc2Cc2ccccc2)CC1)C(=O)N[C@@H](C)C(=O)N[C@@H](C)C(=O)N[C@H](Cc1ccccc1)C(N)=O` ({Propanoyl(3-Pip(4-O-2-BnPh))}-VAA[dF]-NH2), for which, on Histamine H1 receptor [9], the fold change (FC) turned out to be 2.
For `CC(C)[C@H](NC(=O)CCN1CCC(Oc2ccccc2Cc2ccccc2)CC1)C(=O)N[C@@H](CO)C(=O)N[C@@H](C)C(=O)N[C@H](Cc1ccccc1)C(N)=O` ({Propanoyl(3-Pip(4-O-2-BnPh))}-VSA[dF]-NH2), the fold change (FC) at Histamine H1 receptor [9] was 2.
In the case of `CC(C)[C@H](NC(=O)CCN1CCC(Oc2ccccc2Cc2ccccc2)CC1)C(=O)N[C@@H](CO)C(=O)N[C@@H](CC(N)=O)C(=O)N[C@@H](Cc1ccccc1)C(N)=O` ({Propanoyl(3-Pip(4-O-2-BnPh))}-VSNF-NH2), the affinity at Histamine H1 receptor [10], expressed as Ki, was 89 nM.
`Cc1cc(C)n2c1C=C1C=CC(CCC(=O)NCCCC[C@H](NC(=O)CCNC(=O)[C@H](CC(N)=O)NC(=O)[C@H](CO)NC(=O)[C@@H](NC(=O)CCN3CCC(Oc4ccccc4Cc4ccccc4)CC3)C(C)C)C(N)=O)=[N+]1[B-]2(F)F` ({Propanoyl(3-Pip(4-O-2-BnPh))}-VSN[βAla]K(BODIPY(FL))-NH2): at Histamine H1 receptor [1], the pKb turned out to be 6.95. Besides, at Histamine H1 receptor [2], the result was Active.
Regarding `CC(C)[C@H](NC(=O)CCN1CCC(Oc2ccccc2Cc2ccccc2)CC1)C(=O)N[C@@H](CO)C(=O)N[C@@H](CC(N)=O)C(=O)NCCC(=O)N[C@@H](CCCCNC(=O)COc1ccc(/C=C/C2=[N+]3C(=Cc4ccc(-c5cccs5)n4[B-]3(F)F)C=C2)cc1)C(N)=O` ({Propanoyl(3-Pip(4-O-2-BnPh))}-VSN[βAla]K(X1)-NH2), the pKb at Histamine H1 receptor [1] was 8.56. Moreover, the K on Histamine H1 receptor [6] is 0.839 10^6/M/min; at Histamine H1 receptor [7] it was 0.014 min⁻¹. In addition, the pKd on Histamine H1 receptor [8] came to 7.74. For the same compound, the outcome at Histamine H1 receptor [2] was Active. For the same compound, the Drug uptake result in data set [11] is reported as “Active”.
For the compound `CC(C)[C@H](NC(=O)CCN1CCC(Oc2ccccc2Cc2ccccc2)CC1)C(=O)N[C@@H](CO)C(=O)N[C@@H](CC(N)=O)C(=O)NCCC(=O)N[C@@H](CCCCNC(=O)CCC1=[N+]2C(=Cc3ccc(-c4cccs4)n3[B-]2(F)F)C=C1)C(N)=O` ({Propanoyl(3-Pip(4-O-2-BnPh))}-VSN[βAla]K(X2)-NH2), on Histamine H1 receptor [1], the pKb is 6.52. For the same compound, the result on Histamine H1 receptor [2] was Active.
As to `Cc1cc(C)n2c1C=C1C=CC(/C=C/c3ccc(OCC(=O)NCCCC[C@H](NC(=O)CCNC(=O)[C@H](CC(N)=O)NC(=O)[C@H](CO)NC(=O)[C@@H](NC(=O)CCN4CCC(Oc5ccccc5Cc5ccccc5)CC4)C(C)C)C(N)=O)cc3)=[N+]1[B-]2(F)F` ({Propanoyl(3-Pip(4-O-2-BnPh))}-VSN[βAla]K(X3)-NH2), the pKb at Histamine H1 receptor [1] worked out at 6.96. On Histamine H1 receptor [2], the result was Active.
With `CC(C)[C@H](NC(=O)CCN1CCC(Oc2ccccc2Cc2ccccc2)CC1)C(=O)N[C@@H](CO)C(=O)N[C@@H](CO)C(=O)N[C@H](Cc1ccccc1)C(N)=O` ({Propanoyl(3-Pip(4-O-2-BnPh))}-VSS[dF]-NH2), on Histamine H1 receptor [9], the fold change (FC) worked out at 2.
With `CC(C)[C@H](NC(=O)CCN1CCC(Oc2ccccc2Cc2ccccc2)CC1)C(=O)N[C@@H](CO)C(=O)N[C@@H](Cc1ccc(O)cc1)C(=O)N[C@@H](Cc1ccccc1)C(N)=O` ({Propanoyl(3-Pip(4-O-2-BnPh))}-VSYF-NH2), affinity on Histamine H1 receptor [10] was put at a Ki of 437 nM.
Regarding `CC(C)[C@H](NC(=O)CCN1CCC(Oc2ccccc2Cc2ccccc2)CC1)C(=O)N[C@@H](CO)C(=O)N[C@@H](Cc1ccc(O)cc1)C(=O)N[C@H](Cc1ccccc1)C(N)=O` ({Propanoyl(3-Pip(4-O-2-BnPh))}-VSY[dF]-NH2), at Histamine H1 receptor [9], the fold change (FC) is 2.

Usually pKb stands for the negative decadic logarithm of the Kb, by convention in mol/L. A word on the pKd: it is the negative decadic logarithm of the Kd, by convention in mol/L. As a reminder, the Ki is a measure of affinity in units of concentration, obtained from inhibition or displacement. A high value points to a looser hold on the target.
